Data published in ChEMBL document CHEMBL4130527, “New Scaffold for Angiogenesis Inhibitors Discovered by Targeted Chemical Transformations of Wondonin Natural Products” (ACS Med Chem Lett, 2017).
The source made the active and inactive calls. No cut-off for these calls is given here.

Legend:
HUVEC [1] = assay: Antiangiogenic activity in HUVEC assessed as inhibition of VEGF-induced capillary tube formation after 8 hrs by matrigel based inverted microscopic analysis; assay type: functional, cell-based; conditions: Homo sapiens
How it was run: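 HUVECs treated with compound with or without VEGF (50 ng/mL) for 8 h. Intact tubes counted under a microscope, and IC50 calculated against control. Value is the mean IC50 from triplicate experiments.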

HUVEC [2] = assay: Growth inhibition of HUVEC after 24 hrs in presence of VEGF by MTT assay; assay type: cell-based; conditions: Homo sapiens
How it was run: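 HUVECs exposed to compound in the presence of VEGF (50 ng/mL) for 24 h, with growth read by MTT assay. Value is the mean IC50 from triplicate experiments.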

HUVEC [3] = assay: Antimigratory activity in HUVEC after 24 hrs by inverted phase contrast light microscopic analysis; assay type: functional, cell-based; conditions: Homo sapiens
How it was run: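 Migrated HUVECs counted and compared with VEGF-treated control groups. Statistics by ANOVA with Tukey's test, n = 3.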

[4] = molecular target: Vascular endothelial growth factor receptor 2 (Homo sapiens) (UniProt P35968); assay: Inhibition of VEGFR2 in HUVEC assessed as decrease in VEGF-induced PI3K phosphorylation at Tyr458 residues pretreated for 30 mins followed by VEGF stimulation for 20 mins by Western blot analysis; assay type: cell-based
How it was run: (§1)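 HUVECs pretreated with various compound concentrations for 30 min, then stimulated with VEGF (50 ng/mL) for 20 min. Phosphoproteins detected by immunoblot, with β-actin as loading control.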

[5] = molecular target: Vascular endothelial growth factor receptor 2 (Homo sapiens) (UniProt P35968); assay: Inhibition of VEGFR2 in HUVEC assessed as decrease in VEGF-induced AKT phosphorylation at Thr308 residues pretreated for 30 mins followed by VEGF stimulation for 20 mins by Western blot analysis; assay type: cell-based; how it was run: as §1
[6] = molecular target: Vascular endothelial growth factor receptor 2 (Homo sapiens) (UniProt P35968); assay: Inhibition of VEGFR2 in HUVEC assessed as decrease in VEGF-induced eNOS phosphorylation at Ser1177 residues pretreated for 30 mins followed by VEGF stimulation for 20 mins by Western blot analysis; assay type: cell-based; how it was run: as §1
[7] = molecular target: Vascular endothelial growth factor receptor 2 (Homo sapiens) (UniProt P35968); assay: Inhibition of VEGF-induced VEGFR2 phosphorylation at Tyr1175 residues in HUVEC pretreated for 30 mins followed by VEGF stimulation for 20 mins by Western blot analysis; assay type: cell-based; how it was run: as §1
[8] = molecular target: Vascular endothelial growth factor receptor 2 (Homo sapiens) (UniProt P35968); assay: Inhibition of VEGFR2 in HUVEC assessed as decrease in VEGF-induced SRC phosphorylation pretreated for 30 mins followed by VEGF stimulation for 20 mins by Western blot analysis; assay type: cell-based; how it was run: as §1
[9] = molecular target: Vascular endothelial growth factor receptor 2 (Homo sapiens) (UniProt P35968); assay: Inhibition of VEGFR2 in HUVEC assessed as decrease in VEGF-induced AKT phosphorylation at […] residues pretreated for 30 mins followed by VEGF stimulation for 20 mins by Western blot analysis; assay type: cell-based; how it was run: as §1
[10] = molecular target: Vascular endothelial growth factor receptor 2 (Homo sapiens) (UniProt P35968); assay: Inhibition of VEGFR2 in HUVEC assessed as decrease in VEGF-induced FAK phosphorylation at Tyr397 residues pretreated for 30 mins followed by VEGF stimulation for 20 mins by Western blot analysis; assay type: cell-based; how it was run: as §1
HUVEC [11] = assay: Inhibition of integrin in HUVEC assessed as decrease in VEGF-induced SRC/FAK phosphorylation pretreated for 30 mins followed by VEGF stimulation for 20 mins by Western blot analysis; assay type: cell-based; conditions: Homo sapiens; how it was run: as §1
[12] = molecular target: Casein kinase I isoform alpha (Homo sapiens) (UniProt P48729); assay: Inhibition of human wild type partial length CSNK1A1 (M1 to L301 residues) expressed in mammalian expression system at 10 uM by Kinomescan method relative to control
How it was run: (§2)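 Compound tested at 10 μM in a KINOMEscan binding panel of 30 kinases. Activity taken from binding between each kinase and its corresponding ligand.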

[13] = molecular target: T1, Protein kinase C iota type (Homo sapiens) (UniProt P41743); assay: Inhibition of human wild type partial length PRKCI (H215 to V587 residues) expressed in mammalian expression system at 10 uM by Kinomescan method relative to control; how it was run: as §2
T1 sequence (whole entry): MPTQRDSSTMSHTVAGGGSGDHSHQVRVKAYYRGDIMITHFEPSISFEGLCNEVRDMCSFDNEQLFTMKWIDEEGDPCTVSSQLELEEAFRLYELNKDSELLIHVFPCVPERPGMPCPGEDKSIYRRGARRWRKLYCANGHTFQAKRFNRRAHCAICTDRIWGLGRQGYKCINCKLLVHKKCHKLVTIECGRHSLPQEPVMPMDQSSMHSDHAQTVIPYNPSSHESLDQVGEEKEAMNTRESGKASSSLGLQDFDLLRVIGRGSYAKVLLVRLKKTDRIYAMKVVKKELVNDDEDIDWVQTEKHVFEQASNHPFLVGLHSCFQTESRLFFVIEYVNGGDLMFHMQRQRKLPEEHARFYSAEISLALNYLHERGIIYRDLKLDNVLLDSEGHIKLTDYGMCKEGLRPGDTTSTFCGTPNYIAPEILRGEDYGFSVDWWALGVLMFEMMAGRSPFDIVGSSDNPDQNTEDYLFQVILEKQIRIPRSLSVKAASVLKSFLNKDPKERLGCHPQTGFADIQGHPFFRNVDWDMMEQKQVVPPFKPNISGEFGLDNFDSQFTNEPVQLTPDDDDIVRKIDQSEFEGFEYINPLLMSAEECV

[14] = molecular target: Dual specificity mitogen-activated protein kinase kinase 1 (Homo sapiens) (UniProt Q02750); assay: Inhibition of human wild type partial length MEK1 (M1 to V393 residues) expressed in mammalian expression system at 10 uM by Kinomescan method relative to control; how it was run: as §2
Danio rerio [15] = species: Danio rerio; assay: Antiangiogenic activity in transgenic zebrafish flk:EGFP embryo model of DR-mimic hyaloid vessels in larval eye lenses assessed as inhibition of high glucose induced increase in hyaloid vessel diameter pretreated with glucose 3 days post fertilization for 3 days followed by compound addition measured 6 days post fertilization by fluorescence microscopy; assay type: functional, organism-based
How it was run: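 Transgenic flk:EGFP zebrafish embryos at 3 dpf exposed to 130 mM glucose for 3 days to induce DR-mimic hyaloid vessels, with compound at varying concentrations. Hyaloid vessel diameter measured near the optic disc in isolated eye lenses; primary branch number compared with high-glucose controls. ANOVA with Tukey's test, n = 3.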

Danio rerio [16] = species: Danio rerio; assay: Toxicity in transgenic zebrafish flk:EGFP embryo model of DR-mimic hyaloid vessels in larval eye lenses measured 6 days post fertilization; assay type: organism-based; conditions: in vivo, 144 h
[17] = Apparent permeability from apical to basolateral side in MDCK cells at 10 uM by LC-MS/MS analysis; assay type: ADME, cell-based, Canis lupus familiaris; conditions: dog
How it was run: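 Apparent permeability coefficient (Papp, A-B) measured across MDCK cell monolayers.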

[18] = Stability in human plasma assessed as parent compound remaining at 10 uM after 30 mins by LC-MS/MS analysis; assay type: ADME, cell-free; conditions: read-out: Stability
How it was run: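 Parent compound remaining after 30 min incubation in human plasma.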

[19] = Metabolic stability in human liver microsomes assessed as parent compound remaining at 1 uM preincubated for 5 mins followed by NADPH addition measured after 30 mins by LC-MS/MS analysis; assay type: ADME, microsome; conditions: read-out: Stability
How it was run: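 Parent compound remaining after 30 min incubation with human liver microsomes.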

Chain of Vascular endothelial growth factor receptor 2 (Homo sapiens) (P35968 whole entry): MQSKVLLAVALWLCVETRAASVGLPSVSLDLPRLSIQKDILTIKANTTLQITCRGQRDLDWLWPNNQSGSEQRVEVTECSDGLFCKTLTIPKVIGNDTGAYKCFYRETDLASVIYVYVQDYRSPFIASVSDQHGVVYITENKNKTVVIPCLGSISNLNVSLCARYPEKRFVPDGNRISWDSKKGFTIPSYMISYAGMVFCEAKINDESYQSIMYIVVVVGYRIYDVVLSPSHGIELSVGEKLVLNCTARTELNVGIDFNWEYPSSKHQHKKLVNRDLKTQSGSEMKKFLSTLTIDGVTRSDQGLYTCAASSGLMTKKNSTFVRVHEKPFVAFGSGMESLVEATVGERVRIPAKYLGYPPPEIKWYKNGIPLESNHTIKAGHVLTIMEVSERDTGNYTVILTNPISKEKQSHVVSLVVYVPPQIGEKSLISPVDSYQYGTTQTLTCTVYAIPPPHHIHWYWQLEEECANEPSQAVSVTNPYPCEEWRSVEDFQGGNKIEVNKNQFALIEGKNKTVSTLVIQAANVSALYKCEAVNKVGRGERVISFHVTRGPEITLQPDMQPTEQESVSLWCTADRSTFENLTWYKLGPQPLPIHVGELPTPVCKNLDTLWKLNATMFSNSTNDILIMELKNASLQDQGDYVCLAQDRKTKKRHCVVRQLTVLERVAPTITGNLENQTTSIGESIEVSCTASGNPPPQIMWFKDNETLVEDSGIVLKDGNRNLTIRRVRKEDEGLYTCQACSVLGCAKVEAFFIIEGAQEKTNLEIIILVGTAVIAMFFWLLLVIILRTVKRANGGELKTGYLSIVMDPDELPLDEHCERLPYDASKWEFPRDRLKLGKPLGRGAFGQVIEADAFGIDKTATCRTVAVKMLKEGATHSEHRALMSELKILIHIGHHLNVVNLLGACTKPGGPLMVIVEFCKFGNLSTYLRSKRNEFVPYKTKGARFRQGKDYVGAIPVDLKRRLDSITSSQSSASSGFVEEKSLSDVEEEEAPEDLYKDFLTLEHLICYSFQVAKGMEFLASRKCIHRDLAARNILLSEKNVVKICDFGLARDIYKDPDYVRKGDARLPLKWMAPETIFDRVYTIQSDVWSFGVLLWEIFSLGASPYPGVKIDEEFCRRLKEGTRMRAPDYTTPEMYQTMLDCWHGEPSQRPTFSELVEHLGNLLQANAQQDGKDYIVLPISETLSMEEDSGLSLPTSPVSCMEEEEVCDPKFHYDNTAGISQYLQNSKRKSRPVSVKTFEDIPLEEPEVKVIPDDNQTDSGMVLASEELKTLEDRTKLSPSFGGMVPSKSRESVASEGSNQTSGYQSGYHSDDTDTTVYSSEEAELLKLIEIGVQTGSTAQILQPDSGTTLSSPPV
Chain of Casein kinase I isoform alpha (Homo sapiens) (P48729 2-337 limits assumed): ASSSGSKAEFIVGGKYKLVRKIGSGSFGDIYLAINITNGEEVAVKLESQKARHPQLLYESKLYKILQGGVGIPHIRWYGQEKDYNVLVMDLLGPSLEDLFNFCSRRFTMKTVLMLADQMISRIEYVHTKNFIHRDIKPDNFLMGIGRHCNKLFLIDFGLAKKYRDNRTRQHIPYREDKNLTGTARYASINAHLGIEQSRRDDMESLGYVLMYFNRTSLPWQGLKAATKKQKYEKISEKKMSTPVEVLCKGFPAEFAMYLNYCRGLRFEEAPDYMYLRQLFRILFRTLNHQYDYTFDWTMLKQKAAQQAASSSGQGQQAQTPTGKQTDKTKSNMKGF
Chain of Dual specificity mitogen-activated protein kinase kinase 1 (Homo sapiens) (Q02750 whole entry, the tested form may be a part): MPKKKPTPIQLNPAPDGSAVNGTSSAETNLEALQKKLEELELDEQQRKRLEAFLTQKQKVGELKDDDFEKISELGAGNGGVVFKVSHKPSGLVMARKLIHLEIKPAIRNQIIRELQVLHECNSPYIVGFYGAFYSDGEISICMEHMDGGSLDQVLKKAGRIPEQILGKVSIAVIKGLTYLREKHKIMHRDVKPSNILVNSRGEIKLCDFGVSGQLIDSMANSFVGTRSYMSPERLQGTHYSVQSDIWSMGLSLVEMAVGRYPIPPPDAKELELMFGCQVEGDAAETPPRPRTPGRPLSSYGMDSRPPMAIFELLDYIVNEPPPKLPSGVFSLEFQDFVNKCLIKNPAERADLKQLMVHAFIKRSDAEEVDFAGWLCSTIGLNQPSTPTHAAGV

| SMILES | IC50 (HUVEC [1]) | IC50 (HUVEC [2]) | further results |
| --- | --- | --- | --- |
| CCc1ccc2nc(C(c3ccc(OC)c(OC)c3)n3cc(CCN4CCCCC4)nn3)sc2c1 (configuration not stated) | 0.631 µM | 47.5 µM | inhibition (HUVEC [1]): Dose-dependent effect; Activity (HUVEC [3]): Dose-dependent effect; inhibition [4]: Active; inhibition [5]: Active; inhibition [6]: Active; inhibition [7]: Active; inhibition [8]: Active; inhibition [9]: Active; inhibition [10]: Active; inhibition (HUVEC [11]): Active; inhibition [12]: > 40%; inhibition [13]: > 40%; inhibition [14]: > 40%; inhibition (Danio rerio [15]): Dose-dependent effect; Activity (Danio rerio [16]): Non-Toxic; Papp A→B at 10 µM [17]: 11 ×10⁻⁶ cm/s; remaining at 0.5 h, 10 µM [18]: 95%; remaining at 0.5 h, 1 µM [19]: 31% |
| CN(C)CCc1cn(C(c2ccc(O)c(O)c2)C2Oc3ccc(/C=C/OS(=O)(=O)O)cc3O2)cn1 (configuration not stated) | 42.8 µM | > 100 µM |  |
| CCc1ccc2nc(C(c3ccc(O)c(O)c3)n3cc(CCN(C)C)nn3)oc2c1 (configuration not stated) | > 20 µM | > 100 µM |  |
| CCc1ccc2c(c1)OC(C(c1ccc(O)c(O)c1)n1cc(CCN(C)C)nn1)O2 (configuration not stated) | 28 µM | 95.9 µM |  |
| CCc1ccc2nc(C(c3ccc(O)c(O)c3)n3cc(CCN(C)C)nn3)sc2c1 (configuration not stated) | 3.04 µM | 37.3 µM |  |
| CCc1ccc2nc(C(c3ccc(OC)c(OC)c3)n3cc(CCN(C)C)nn3)sc2c1 (configuration not stated) | 8.27 µM | 93.5 µM |  |
| CCc1ccc2nc(C(c3ccc(OC)c(OC)c3)n3cc(CCN4CCOCC4)nn3)sc2c1 (configuration not stated) | 3.93 µM | > 100 µM |  |
| CCc1ccc2nc(C(c3ccc(OC)c(OC)c3)n3cc(CCNC4CCCC4)nn3)sc2c1 (configuration not stated) | 1.02 µM | 19.4 µM |  |
| CCc1ccc2nc(C(c3ccc(OC)c(OC)c3)n3cc(CCN4CCCC4)nn3)sc2c1 (configuration not stated) | 2.84 µM | 70.3 µM |  |
| CCCNCCc1cn(C(c2ccc(OC)c(OC)c2)c2nc3ccc(CC)cc3s2)nn1 (configuration not stated) | 1.39 µM | 38.6 µM |  |
| CCc1ccc2cc(C(c3ccc(O)c(O)c3)n3cc(CCN(C)C)nn3)oc2c1 (configuration not stated) | 6.1 µM | 22 µM |  |
| CCN(CC)CCNC(=O)c1c(C)[nH]c(/C=C2\C(=O)Nc3ccc(F)cc32)c1C [SUNITINIB] | 0.546 µM | 9.92 µM |  |
